Measurements pooled from the literature.
Lines come from different studies, so protocols differ.
Observed: enzyme activity
Action: inhibitor
MET: Hepatocyte growth factor receptor (MET, Homo sapiens, UniProt P08581)

Structure (SMILES)	target	technique	tested at	inhibition [%]
CS(=O)(=O)Nc1cccc(-c2csc(NC(=O)CSc3nc4nccnc4c(=O)n3CCc3ccccc3)n2)c1	MET	–	10 µM	1
CN1CC(Oc2cnc(C#N)cc2-c2ccn3nc(NC(=O)C4CC4)cc3c2)C1	MET	–	1 µM	-19
CN(C)C1CCN(CC#Cc2nn(C3CCCC3)c3nc(NCc4ccccc4)ncc23)C1 (stereo not shown)	MET	FRET	10 µM	72
CC/C(=N\NC(=O)NCc1cccc(O)c1)c1ccc(O)c(C)c1O	MET	–	0.1 µM	1.1
CNc1cccc2cc(C(=O)Nc3ccc(C(=O)O)cc3)c(=O)[nH]c12	MET	–	10 µM	1.4
CNC(=O)c1cc2c(Oc3ccc(NC(=O)C4(C(=O)Nc5ccc(F)cc5)CC4)cc3)ccnc2cc1OC	Hepatocyte growth factor receptor (MET, Homo sapiens, UniProt P08581, M1250T)	radiometric	1 µM	99
COc1cc2ncnc(Nc3ccc(Oc4ccccc4)c(C)c3C)c2cc1OC	MET	–	1 µM	8
COc1cc2nccc(Oc3ccc(NC(=O)c4c5n(n(-c6ccc(F)cc6)c4=O)CCCC5)cc3)c2cc1OC	MET	–	0.1 µM	98
COc1cc2ncnc(Nc3ccc(Oc4ccccc4)cc3C)c2cc1OC	MET	–	1 µM	-1
CNC(=O)c1cc(Oc2ccc(NC(=O)Nc3ccc(Cl)c(C(F)(F)F)c3)cc2)ccn1	MET	–	10 µM	-13
